Measured values reported in PubChem BioAssay.
Inconclusive results are not listed.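 The calls were made as follows, unless noted: active = viability increase at or above a cutoff of the median across tested compounds plus 3 SD (cut at about 8.5% in these data, passing the limit was not always enough); inconclusive = some gains above the cutoff, reason not given; inactive = the rest.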

Assays:
[1] = S. cerevisiae growth inhibition in permissive medium (OD615), pilot counter-assay for S. cerevisiae lifespan shortening project, permissive growth control (AID 705;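 active = growth inhibition above 25% in both replicates, a cutoff set 3 SD above the mean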); conditions: OD615, 24 h, at 10 µM, active compounds read high
Method in brief: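 assay system = Saccharomyces cerevisiae strain carrying genetically modified DeaD replicative-lifespan system | technique = absorbance (optical density) at 615 nm | buffer or medium = permissive raffinose/galactose medium | timing = cells pre-grown 4 h, then 24 h compound exposure, 30 °C humidified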

[2] = S. cerevisiae growth inhibition in restrictive medium, OD615, pilot screen, restrictive growth control, yeast lifespan reduction project (AID 706;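 active = growth inhibition above a set limit, 3 SD over mean compound inhibition, in both replicates, cut at about 43% in these data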;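 also: modified DeaD lifespan yeast strain shifted to restrictive glucose medium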); conditions: OD615, 48 h, at 10 µM, active compounds read high
Method in brief: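 System: modified S. cerevisiae. Buffer or medium: CSMM-D glucose medium. Incubation: 4 h pre-growth plus 48 h compound exposure, 30 °C. Detection: absorbance (optical density) measured at 615 nm.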

[3] = doxorubicin toxicity protection in MRP-1 cells – H69AR cells, CellTiter-Glo, duplicate, MRP-1 activator project, pilot screen (AID 807); conditions: H69AR viability with doxorubicin, CellTiter-Glo luminescence; at 10 µM; active compounds read high;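 also: compound pretreatment 18-22 h then 72 h combined with doxorubicin; 0% = doxorubicin alone and 100% = vehicle without doxorubicin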
[4] = viability of HCT116 without oncogenic beta-catenin – human colon tumor cells, pilot screen (AID 823;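 active = cell viability at or below a set limit in both duplicate runs, the limit being the all-compound median minus 4 SD, cut at about 23% in these data, passing the limit was not always enough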;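 also: 0% = wells killed by 20 µM Hyamine and 100% = untreated DMSO cell wells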); conditions: HCT116 beta-catenin knockout viability, CellTiter-Glo, 60 h; at 10 µM; active compounds read low
[5] = viability of PTEN-null HCT116 cells – cell-based, HCT116 clonal line, CellTiter-Glo, pilot screen (AID 824;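 active = viability at or below 27.92% in each of two runs, the all-compound median minus 4 SD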;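 also: 0% = 20 µM Hyamine control and 100% = vehicle cell control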); conditions: HCT116 PTEN-deleted viability, 60 h, at 10 µM, active compounds read low
[6] = RAM pathway blockade in budding yeast – dse1pr::URA3 reporter, 5-FOA selection, pilot screen (AID 869;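 active = inhibition over a set limit, the all-compound mean plus 3 SD, in both replicate runs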;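 also: 0% = DMSO wells with no growth and 100% = 10 µM 1-NA-PP1 with full growth; RAM network block rescues cells from 5-FOA so hits raise OD615 growth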); conditions: S. cerevisiae dse1pr::URA3 5-FOA growth, OD615, 2 d; at 10 µM; active compounds read high; strain carries analog-sensitive mutant Cbk1 kinase
[7] = RAM signaling pathway blockade in yeast – S. cerevisiae, Pdr1DBD-CYC8 efflux-inhibited sensitized strain, primary screen (AID 1298;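 active = RAM network inhibition above 8.4% in each of two replicates, 3 SD over the compound average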;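 also: 0% = DMSO untreated cells without growth and 100% = 10 µM 1-NA-PP1 full growth; higher means more yeast growth rescued from 5-FOA killing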); conditions: S. cerevisiae cbk1-as DSE1-URA3 strain, 5-FOA growth OD615, 2 d; at 50 µM; active compounds read high

CCN(c1ccccc1)S(=O)(=O)c1ccc(N)cc1
inactive: growth inhibition [1] -4.66% | growth inhibition [2] -1.86% | viability increase [3] -1.02% | viability [4] 94.5% | viability [5] 98.1% | inhibition [6] 2.56% | RAM network inhibition [7] 2.68%

CCn1c(=O)cc(O)c2ccccc21
inactive: growth inhibition [1] 1.77% | growth inhibition [2] -10.1% | viability increase [3] -1.68% | viability [4] 99% | viability [5] 94% | inhibition [6] 2.01% | RAM network inhibition [7] 1.28%

CC12C(=O)N(c3ccccn3)C(=O)C1C1C=CC2C1 (stereo not drawn)
inactive: growth inhibition [1] -13.3% | growth inhibition [2] -4.06% | viability increase [3] -0.78% | viability [4] 96.6% | viability [5] 92% | inhibition [6] 1.26% | RAM network inhibition [7] 1.11%

Cn1c(=O)c2c(nc(N3CCCCCC3)n2CCSc2nc3ccccc3o2)n(C)c1=O
inactive: growth inhibition [1] -6.38% | growth inhibition [2] -18.4% | viability increase [3] -6.62% | viability [4] 80.4% | viability [5] 83% | inhibition [6] 1.14% | RAM network inhibition [7] 2.45%

COc1ccccc1S(=O)Cc1ccc(C(=O)NCc2ccccc2Cl)o1 (stereo not drawn)
inactive: growth inhibition [1] -7.49% | growth inhibition [2] -16.8% | viability increase [3] -1.27% | viability [4] 100% | viability [5] 89.7% | inhibition [6] 2.41% | RAM network inhibition [7] 4.64%

COc1cccc(CNC(=O)CCS(=O)(=O)c2cccc3nonc23)c1
inactive: growth inhibition [1] -13.5% | growth inhibition [2] -21.2% | viability increase [3] -3.04% | viability [4] 93.2% | viability [5] 91% | inhibition [6] 1.75% | RAM network inhibition [7] 0.46%

CCOC(=O)c1nc2ccccc2s1
inactive: growth inhibition [1] -4.63% | growth inhibition [2] -15.7% | viability increase [3] -2.72% | viability [4] 99.2% | viability [5] 97.4% | inhibition [6] 1.02% | RAM network inhibition [7] 1.61%

COc1ccc(Cl)cc1NC(=O)CSc1nnc(Cn2c(=O)sc3ccccc32)n1C
inactive: growth inhibition [1] -8.82% | growth inhibition [2] -14.1% | viability increase [3] -2.64% | viability [4] 96.6% | viability [5] 95.6% | inhibition [6] 4.87% | RAM network inhibition [7] 7.45%

CCOc1ccc(N(CC(=O)Nc2nccs2)S(=O)(=O)c2c(C)noc2C)cc1
inactive: growth inhibition [1] -3.78% | growth inhibition [2] 5.32% | viability increase [3] -1.1% | viability [4] 97.5% | viability [5] 89.1% | inhibition [6] 1.25% | RAM network inhibition [7] 8.94%

COc1ccc(OC)c2sc(NC(=O)C3CC3)nc12
inactive: growth inhibition [1] 1.08% | growth inhibition [2] 5.55% | viability increase [3] -3.24% | viability [4] 99.7% | viability [5] 90.3% | inhibition [6] 1.25% | RAM network inhibition [7] 6.06%

C=CCNc1nc2c(c(=O)n(C)c(=O)n2C)n1CC
inactive: growth inhibition [1] 1.76% | growth inhibition [2] 3.36% | viability increase [3] -2.38% | viability [4] 107% | viability [5] 99.1% | inhibition [6] 2.24% | RAM network inhibition [7] 3.73%

CCOC(=O)N1CCN(C(=O)C(NC(=O)C2CCC(C)CC2)C(C)C)CC1 (stereo not drawn)
inactive: growth inhibition [1] 10.9% | growth inhibition [2] 7.68% | viability increase [3] -0.76% | viability [4] 101% | viability [5] 99.9% | inhibition [6] -0.215% | RAM network inhibition [7] -0.98%

O=C(NCCN1CCCCC1)c1ccc2c(c1)OCCO2
inactive: growth inhibition [1] -9.66% | growth inhibition [2] -10.3% | viability increase [3] -1.4% | viability [4] 102% | viability [5] 99% | inhibition [6] 1.86% | RAM network inhibition [7] 2.64%

Cc1cccc(CCNC(=O)CN(C)S(=O)(=O)c2ccc3c(c2)c(=O)n(C)c(=O)n3C)c1
inactive: growth inhibition [1] -12.1% | growth inhibition [2] -22.2% | viability increase [3] -0.92% | viability [4] 102% | viability [5] 90.4% | inhibition [6] 1.75% | RAM network inhibition [7] 2.91%

Cc1c(C(=O)N2CCC(C(N)=O)CC2)sc(N)c1C#N
inactive: growth inhibition [1] -12.1% | growth inhibition [2] -8.07% | viability increase [3] -0.41% | viability [4] 94.7% | viability [5] 99.1% | inhibition [6] 2.91% | RAM network inhibition [7] 9.2%

COc1cccc(-n2nnc3c(=O)n(Cc4cccc(C)c4)cnc32)c1
inactive: growth inhibition [1] -8.22% | growth inhibition [2] -5.66% | viability increase [3] 0.31% | viability [4] 104% | viability [5] 89.7% | inhibition [6] 0.335% | RAM network inhibition [7] 5.49%

NC(=O)SCC(=O)Nc1ccc(Cl)c(Cl)c1
inactive: growth inhibition [1] -0.33% | growth inhibition [2] 4.16% | viability increase [3] -7.83% | viability [4] 38% | viability [5] 42.8% | inhibition [6] 2.52% | RAM network inhibition [7] 4.56%

CCc1nnc(NC(=O)c2cccs2)s1
inactive: growth inhibition [1] -21.3% | growth inhibition [2] -3.98% | viability increase [3] 2.17% | viability [4] 102% | viability [5] 90.1% | inhibition [6] 1.29% | RAM network inhibition [7] 0.32%

COC(=O)c1ccc(CSc2nc3c(c(=O)n2-c2ccc(F)cc2)SCC3)o1
inactive: growth inhibition [1] -7.83% | growth inhibition [2] -16.6% | viability increase [3] -3.02% | viability [4] 83.7% | viability [5] 81.3% | inhibition [6] 1.3% | RAM network inhibition [7] 1.52%

CCOc1ccc(C(=O)Nn2cnnc2)cc1
inactive: growth inhibition [1] -3.16% | growth inhibition [2] -5.59% | viability increase [3] 0.25% | viability [4] 104% | viability [5] 103% | inhibition [6] 0.895% | RAM network inhibition [7] 1.85%

Cc1ccc(N2CN=c3s/c(=C\c4ccccn4)c(=O)n3C2)cc1
inactive: growth inhibition [1] -7.53% | growth inhibition [2] 1.19% | viability increase [3] -2.37% | viability [4] 86.8% | viability [5] 98.7% | inhibition [6] -0.31% | RAM network inhibition [7] 3.39%

CSC1=N/C(=C\c2ccccc2F)C(=O)S1
inactive: growth inhibition [1] -23.1% | growth inhibition [2] -24.4% | viability increase [3] -2.19% | viability [4] 102% | viability [5] 104% | inhibition [6] 0.435% | RAM network inhibition [7] -0.79%

Cc1occc1C(=O)NC(C)CCc1ccccc1 (stereo not drawn)
inactive: growth inhibition [1] -7.82% | growth inhibition [2] 2.38% | viability increase [3] -0.95% | viability [4] 91.8% | viability [5] 94.1% | inhibition [6] 3.1% | RAM network inhibition [7] 0.62%

O=C(C1CCN(c2ncnc3c2sc2cccc(F)c23)CC1)N1CCOCC1
inactive: growth inhibition [1] 0.06% | growth inhibition [2] 2.17% | viability increase [3] -6.73% | viability [4] 77.2% | viability [5] 76.8% | inhibition [6] 3.08% | RAM network inhibition [7] 1.81%
